Results as given in ChEMBL document CHEMBL1811814, “Synthesis and evaluation of indole, pyrazole, chromone and pyrimidine based conjugates for tumor growth inhibitory activities--development of highly efficacious cytotoxic agents” (Eur J Med Chem, 2010).

Key:
Type in all cases: functional
SF-295 = experiment: Growth inhibition of human SF295 cells assessed tumor cell growth at 10^-5 M; set-up: scale not given: the % may be the effect or the level left
How it was run: (§1)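 NCI 60-human-tumor-cell-line panel screen. Each compound was tested at a single concentration of 10^-5 M, and percent growth of tumor cells was recorded for each cell line. Growth inhibition was expressed from these percent-growth values.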

BT-549 = experiment: Growth inhibition of human BT549 cells assessed tumor cell growth at 10^-5 M; set-up: scale not given: the % may be the effect or the level left; how it was run: as §1
UACC-257 [1] = experiment: Growth inhibition of human UACC257 cells assessed tumor cell growth at 10^-5 M; set-up: scale not given: the % may be the effect or the level left
How it was run: (§2)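 Single-dose screen at 10^-5 M across the 60 human tumor cell line panel, run to NCI standards. The value is the percent growth of each cell line in the presence of compound. Compounds active at this dose moved on to five-concentration testing (10^-4 to 10^-8 M).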

Malme-3M [2] = experiment: Growth inhibition of human MALME-3M cells assessed tumor cell growth at 10^-5 M; set-up: scale not given: the % may be the effect or the level left; how it was run: as §1
PC-3 = experiment: Growth inhibition of human PC3 cells assessed tumor cell growth at 10^-5 M; set-up: scale not given: the % may be the effect or the level left; how it was run: as §1
T47D = experiment: Growth inhibition of human T47D cells
HCC 2998 = experiment: Growth inhibition of human HCC2998 cells assessed tumor cell growth at 10^-5 M; set-up: scale not given: the % may be the effect or the level left; how it was run: as §1
DU-145 = experiment: Growth inhibition of human DU145 cells assessed tumor cell growth at 10^-5 M; set-up: scale not given: the % may be the effect or the level left; how it was run: as §1
SK-MEL-28 = experiment: Growth inhibition of human SK-MEL-28 cells assessed tumor cell growth at 10^-5 M; set-up: scale not given: the % may be the effect or the level left; how it was run: as §1
[3] = Growth inhibition of human Hs 578T cells
HL-60(TB) [4] = experiment: Growth inhibition of human HL-60(TB) cells
HOP-62 = experiment: Growth inhibition of human HOP62 cells assessed tumor cell growth at 10^-5 M; set-up: scale not given: the % may be the effect or the level left; how it was run: as §1
RXF 393 = experiment: Growth inhibition of human RXF393 cells assessed tumor cell growth at 10^-5 M; set-up: scale not given: the % may be the effect or the level left; how it was run: as §1
SF-539 [5] = experiment: Growth inhibition of human SF539 cells
MOLT-4 [6] = experiment: Growth inhibition of human MOLT4 cells assessed tumor cell growth at 10^-5 M; set-up: scale not given: the % may be the effect or the level left; how it was run: as §1
UACC-257 [7] = experiment: Growth inhibition of human UACC257 cells
SR = experiment: Growth inhibition of human SR cells assessed tumor cell growth at 10^-5 M; set-up: scale not given: the % may be the effect or the level left; how it was run: as §2
SF-268 [8] = experiment: Growth inhibition of human SF268 cells
UO-31 = experiment: Growth inhibition of human UO31 cells
HL-60(TB) [9] = experiment: Growth inhibition of human HL-60(TB) cells assessed tumor cell growth at 10^-5 M; set-up: scale not given: the % may be the effect or the level left
How it was run: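 HL-60(TB), part of the 60-line panel, tested at a single concentration of 10^-5 M. The read-out is percent tumor cell growth relative to untreated growth.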

IGROV-1 [10] = experiment: Growth inhibition of human IGROV1 cells
How it was run: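 Follow-up panel testing at five concentrations (10^-4, 10^-5, 10^-6, 10^-7 and 10^-8 M) across the 60 human tumor cell lines. GI50 was obtained for each line from the concentration-response data, with the panel average GI50 also reported.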

786-0 = experiment: Growth inhibition of human 786-0 cells
SW-620 = experiment: Growth inhibition of human SW620 cells
A549 = experiment: Growth inhibition of human A549 cells
A498 = experiment: Growth inhibition of human A498 cells
NCI-H460 = experiment: Growth inhibition of human NCI-H460 cells
SNB-75 = experiment: Growth inhibition of human SNB75 cells assessed tumor cell growth at 10^-5 M; set-up: scale not given: the % may be the effect or the level left; how it was run: as §2
SNB-19 = experiment: Growth inhibition of human SNB19 cells
SF-268 [11] = experiment: Growth inhibition of human SF268 cells assessed tumor cell growth at 10^-5 M; set-up: scale not given: the % may be the effect or the level left; how it was run: as §1
MDA-MB-435 = experiment: Growth inhibition of human MDA-MB-435 cells assessed tumor cell growth at 10^-5 M; set-up: scale not given: the % may be the effect or the level left; how it was run: as §1
COLO 205 = experiment: Growth inhibition of human COLO205 cells
NCI-H522 = experiment: Growth inhibition of human NCI-H522 cells
[12] = Growth inhibition of human […] cells assessed tumor cell growth at 10^-5 M; set-up: scale not given: the % may be the effect or the level left; how it was run: as §1
HCT-15 = experiment: Growth inhibition of human HCT15 cells
IGROV-1 [13] = experiment: Growth inhibition of human IGROV1 cells assessed tumor cell growth at 10^-5 M; set-up: scale not given: the % may be the effect or the level left; how it was run: as §1
UACC-62 = experiment: Growth inhibition of human UACC62 cells
K562 = experiment: Growth inhibition of human K562 cells
HT-29 = experiment: Growth inhibition of human HT-29 cells assessed tumor cell growth at 10^-5 M; set-up: scale not given: the % may be the effect or the level left; how it was run: as §1
CAKI-1 [14] = experiment: Growth inhibition of human Caki1 cells
[15] = Growth inhibition of human RPMI8266 cells
Malme-3M [16] = experiment: Growth inhibition of human MALME-3M cells
CAKI-1 [17] = experiment: Growth inhibition of human Caki1 cells assessed tumor cell growth at 10^-5 M; set-up: scale not given: the % may be the effect or the level left; how it was run: as §1
MOLT-4 [18] = experiment: Growth inhibition of human MOLT4 cells
OVCAR-3 = experiment: Growth inhibition of human OVCAR3 cells
MDA-MB-231 = experiment: Growth inhibition of human MDA-MB-231 cells
U-251 = experiment: Growth inhibition of human U251 cells assessed tumor cell growth at 10^-5 M; set-up: scale not given: the % may be the effect or the level left; how it was run: as §2
OVCAR-5 = experiment: Growth inhibition of human OVCAR5 cells assessed tumor cell growth at 10^-5 M; set-up: scale not given: the % may be the effect or the level left; how it was run: as §1
TK-10 = experiment: Growth inhibition of human TK10 cells assessed tumor cell growth at 10^-5 M; set-up: scale not given: the % may be the effect or the level left; how it was run: as §2
SK-OV-3 = experiment: Growth inhibition of human SKOV3 cells assessed tumor cell growth at 10^-5 M; set-up: scale not given: the % may be the effect or the level left; how it was run: as §1
SF-539 [19] = experiment: Growth inhibition of human SF539 cells assessed tumor cell growth at 10^-5 M; set-up: scale not given: the % may be the effect or the level left; how it was run: as §1
CCRF-CEM = experiment: Growth inhibition of human CCRF-CEM cells assessed tumor cell growth at 10^-5 M; set-up: scale not given: the % may be the effect or the level left; how it was run: as §1
[20] = read-out: LC50 (the source's name)

Molecule `O=C1/C(=C\c2ccccn2)c2ccccc2N1c1c(Cl)cccc1Cl` has an Activity (SF-295) of 12.33%, an Activity (BT-549) of -17.72% and an Activity (UACC-257 [1]) of 59.3%. The Activity (Malme-3M [2]) was 67.26%, the Activity (PC-3) was 31.44% and the GI50 (T47D) was 2.3 µM. For the same molecule, the CC50 (T47D; [20]) was over 100 µM, the Activity (HCC 2998) was -82.08% and the Activity (DU-145) was -0.09%. It also gave an Activity (SK-MEL-28) of -10.05%, a GI50 [3] of 5.6 µM and a CC50 [3, 20] of over 100 µM. The GI50 (HL-60(TB) [4]) was 3.8 µM, the CC50 (HL-60(TB) [4]; [20]) was over 100 µM and the Activity (HOP-62) was 5.17%. The Activity (RXF 393) was -35.21%, the GI50 (SF-539 [5]) was 2.4 µM and the CC50 (SF-539 [5]; [20]) was over 100 µM. It also gave an Activity (MOLT-4 [6]) of 3.8%, a GI50 (UACC-257 [7]) of 1.7 µM and a CC50 (UACC-257 [7]; [20]) of 18.2 µM. The Activity (SR) was -4.3%, the GI50 (SF-268 [8]) was 3.6 µM and the CC50 (SF-268 [8]; [20]) was 40.7 µM. The GI50 (UO-31) was 1.4 µM, the CC50 (UO-31; [20]) was 6 µM and the Activity (HL-60(TB) [9]) was 1.39%. For the same molecule, the GI50 (IGROV-1 [10]) was 1.7 µM, the GI50 (786-0) was 1.9 µM and the CC50 (786-0; [20]) was 6.6 µM. It also gave a GI50 (SW-620) of 1.9 µM, a CC50 (SW-620; [20]) of 6.7 µM and a GI50 (A549) of 1.9 µM. For the same molecule, the CC50 (A549; [20]) was 43.6 µM, the GI50 (A498) was 2.9 µM and the CC50 (A498; [20]) was 72.4 µM. For the same molecule, the GI50 (NCI-H460) was 1.8 µM, the CC50 (NCI-H460; [20]) was 7 µM and the Activity (SNB-75) was -17.92%. It also gave a GI50 (SNB-19) of 2.2 µM, a CC50 (SNB-19; [20]) of 32.3 µM and an Activity (SF-268 [11]) of 7.81%. The Activity (MDA-MB-435) was -5.05%, the GI50 (COLO 205) was 2.3 µM and the LC50 (COLO 205) was over 100 µM. The GI50 (NCI-H522) was 1.6 µM, the LC50 (concentration killing 50% of cells) (NCI-H522) was 7.5 µM and the Activity [12] was -12.52%. The GI50 (HCT-15) was 2 µM, the CC50 (HCT-15; [20]) was 28.8 µM and the Activity (IGROV-1 [13]) was 8.25%. It also gave a GI50 (UACC-62) of 1.6 µM, a CC50 (UACC-62; [20]) of 6.9 µM and a GI50 (K562) of 3.9 µM. For the same molecule, the CC50 (K562; [20]) was over 100 µM, the Activity (HT-29) was 10.75% and the GI50 (CAKI-1 [14]) was 1.3 µM. For the same molecule, the CC50 (CAKI-1 [14]; [20]) was 7.4 µM, the GI50 [15] was 2.2 µM and the CC50 [15, 20] was over 100 µM. For the same molecule, the GI50 (Malme-3M [16]) was 1.9 µM, the CC50 (Malme-3M [16]; [20]) was 16.9 µM and the Activity (CAKI-1 [17]) was -1.37%. It also gave a GI50 (MOLT-4 [18]) of 4.4 µM, an LC50 (MOLT-4 [18]) of over 100 µM and a GI50 (OVCAR-3) of 1.7 µM. For the same molecule, the CC50 (OVCAR-3; [20]) was 6.9 µM, the GI50 (MDA-MB-231) was 2 µM and the CC50 (MDA-MB-231; [20]) was 29.5 µM. The Activity (U-251) was -2.48%, the Activity (OVCAR-5) was 122.39% and the Activity (TK-10) was 52%. For the same molecule, the Activity (SK-OV-3) was 39.19%, the Activity (SF-539 [19]) was 1.27% and the Activity (CCRF-CEM) was 8.81%.
